Screening results as filed in PubChem.
MT stabilize HCS = stabilizes microtubules in HeLa cells; HeLa tubulin immunostaining HCS, 24 h; share of cells brighter than vehicle mean+2SD; % tubulin-high responders, % at 10 µM; 200,000 tested, 0.83% active; AID 2205;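 active means plate Z-score above 3 for both tubulin-high and condensed-nucleus cell shares, with cell loss under 80%, at 10 µM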;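 further: anti alpha tubulin signal scored within the nucleus-defined area of each cell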
CHOP inh = inhibitors of CHOP induction in ER stress response | CHO-K1 CHOP-promoter luciferase, tunicamycin-induced, 15-18 h | inhibition, % at 10 µM | 220,000 tested, 3.8% active;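 active means compounds that reduced the stress-induced luciferase reporter signal by more than about 70% of percent inhibition, limit read from the data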
Lmaj promast = inhibitors of Leishmania major promastigote growth. AID 1063. Leishmania major promastigotes, resazurin fluorescence viability. 200,000 tested, 9% active. inhibition, % at 10 µM; in the data active means inhibition above about 50%;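 further: promastigotes grown with compound for 44 hours at 28 °C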
Dynein transport = dynein cargo transport inhibition; 3617.4 mouse cells, GR-EGFP nuclear translocation imaging; test concentration mostly 20 µM; stimulated with dexamethasone, 1 µM; active compounds read low; z-score, hits read low; 220,000 tested, 0.47% active; AID 1381;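 active means plate z-score of nuclear minus cytoplasmic receptor signal below a set negative limit, without overly bright fluorescence or cell loss, cut at about -3.5 in these data, passing the limit was not always enough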;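 further: z-score of nuclear minus cytoplasmic ring GR-EGFP intensity difference per well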
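Medium: Induction medium lacking tetracycline, stripped serum | Probe or stimulus: 1.0 µM final dexamethasone stimulus | Schedule: 48 h induction, then 1 h compound, then 30 min agonist, 37 °C | Signal: Automated 10x imaging of fixed Hoechst-stained cells | Evaluation: Per-cell GR-EGFP intensity, nucleus versus surrounding cytoplasmic ring, well-averaged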
b-catenin transl = modulators of beta-catenin nuclear translocation | HeLa beta-catenin nuclear translocation, immunofluorescence imaging | nuclear translocation activity, % at 5 µM | 190,000 tested, 0.3% active | AID 1665;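 active means nuclear translocation activity above 50% at 5 µM, with a well cell count of 50 or more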;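 further: per-cell ratio of nuclear to cytoplasmic median beta-catenin stain intensity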
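Test system: human HeLa cells, native beta-catenin. Compound dosing: 5 µM primary single dose, 0.1% DMSO, 0.02–20 µM confirmation series. Incubation: compound exposure 24 h at 37°C. Detection: beta-catenin immunostaining with DAPI counterstain, 20x imaging, 6 fields/well. Read-out basis: Nuclear/cytoplasmic beta-catenin signal ratio, % activation.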
Autophagy mod = modulators of autophagy; MEF GFP-LC3 puncta imaging; test concentration mostly 10 µM; calls only at 10 µM (by protocol); 190,000 tested, 0.98% active;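 active means percentage of spot-positive cells more than 3 SD above its plate mean, without a fluorescence outlier flag or 80% toxicity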
Each line names hits and unclear results; the compound was inactive in the other large screens. In the library only some 12% were active in any assay of this set; here they are far more common.

Cc1ccc(S(=O)(=O)c2c(N)n(CCCO)c3nc4ccccc4nc23)cc1	Lmaj promast 73 (no result: b-catenin transl)
CCOC(=O)C1(Cc2cccc(F)c2)CCN(Cc2cn(CC)nc2C)CC1	Lmaj promast 71
CCOCCCNCc1cc(Cl)cc(Cl)c1OCC	none
CCc1nnc(NC(=O)CCC(=O)N2CCN(C3c4ccccc4-c4ccccc43)CC2)s1	Lmaj promast 51
CC1CCN(C(=O)c2ccc(SCc3ccccc3F)c([N+](=O)[O-])c2)CC1	Lmaj promast 69.3
Cn1c(=O)c2c(nc(CN3CCc4ccccc4C3)n2Cc2cccc(Cl)c2)n(C)c1=O	Lmaj promast 56
Cc1c(/C=N/NC(=O)c2ccc(Br)o2)cnn1C	none (no result: MT stabilize HCS, Lmaj promast, Autophagy mod)
CC1=[N+]([O-])C(C)(C)N(O)C1(C)C	none (no result: MT stabilize HCS, Lmaj promast, Autophagy mod)
Cc1ccc(C)c(SCC(=O)OC/C(O)=C(\C#N)c2nc3ccccc3[nH]2)c1	CHOP inh 95.0
O=c1oc2ccccc2c(N2CCCCC2)c1CN1CCCC1	none
COc1ccc(-n2nc(C(=O)NCC(=O)NCC3COc4ccccc4O3)c3ccccc3c2=O)c(OC)c1 (centres undefined)	none
Cc1cc(N2CCN(c3ccc(F)cc3)CC2)nc2cc(O)ccc12	CHOP inh 82 (no result: b-catenin transl)
COc1ccc(C(=O)C(C)N(C(=O)c2ccc(Cl)cc2Cl)N2C(=O)C3C4C=CC(C4)C3C2=O)cc1 (centres undefined)	Lmaj promast 90
CCCn1c(/N=C/c2ccccc2O)nc2ccccc21	none
CCOc1cccc2cc(C(=O)NCCC3=CCCCC3)c(=O)oc12	none
COC(=O)c1cc(OC)c(OC)cc1NCC(=O)Nc1ccc(OC)c(OC)c1	Lmaj promast 53 (no result: b-catenin transl)
COc1ccc(NC(=S)NC(NC(=O)c2cccc(C)c2)C(Cl)(Cl)Cl)c([N+](=O)[O-])c1 (centres undefined)	Autophagy mod active
CC(Nc1cc(N2CCCC2)ccc1[N+](=O)[O-])c1ccccc1 (centres undefined)	none
O=C(Nc1ncc(S(=O)(=O)c2ccc([N+](=O)[O-])cc2)s1)c1cccc2ccccc12	Lmaj promast 99.7
CCOC(=O)N1CCN(Cc2nc3c(c(=O)[nH]c(=O)n3C)n2Cc2cc(C)ccc2C)CC1	none
CCc1nc2ccccc2c(=O)n1NC(=O)c1c(O)c2cccc3c2n(c1=O)CCC3	CHOP inh 95
N#CCCN1CCCc2cc(N=Nc3ccc(C(F)(F)F)cc3)ccc21	none (no result: MT stabilize HCS, Lmaj promast, Autophagy mod)
Cc1cccc2cc(CN(Cc3cccs3)C3(c4nnnn4C4CCCC4)CCCC3)c(=O)[nH]c12	Lmaj promast 73
CSCCC(NC(=O)C1CCC(C)CC1)C(=O)O (centres undefined)	none
CCCCCCCCNC(=O)c1cccnc1SCC(=O)Nc1ccccc1OC	Lmaj promast 82
N#C/C(=C/c1ccc(-c2ccc(S(N)(=O)=O)cc2)o1)c1nc2ccccc2s1	CHOP inh 89, Autophagy mod active
CC(C)(C)c1ccc(OCCNC(=S)NC(=O)c2cccnc2)cc1	Lmaj promast 53.0
CCOc1ccccc1-n1nnnc1SCC(=O)Nc1cc(C)on1	none
O=C(CCNC(=O)c1ccccc1Cl)Nc1cccc(C(F)(F)F)c1	Lmaj promast 65.2
C=C1N(c2cccc(Cl)c2)C(=O)OC1(C)C	none
COc1cccc(OCC(O)CN2CC(C)CC(C)C2)c1 (centres undefined)	Lmaj promast 88 (no result: Autophagy mod)
CCOC(=O)C1CCN(C(=O)c2ccccc2NS(=O)(=O)c2ccc(F)cc2)CC1	Lmaj promast 53
O=C(CSc1ccccc1)NC(=O)NCc1ccccc1	none (no result: MT stabilize HCS, Lmaj promast, Autophagy mod)
COc1ccc(CCN(C(=O)C(F)(F)F)C(C(=O)NC2CCCCC2)c2ccc(C)s2)cc1 (centres undefined)	CHOP inh 87, Lmaj promast 68
Cc1cc(NC(=O)CSc2nncn2-c2ccccc2)no1	none
COc1ccc(C(=O)NCCNC(=O)c2cc(OCC(F)(F)F)ccc2OCC(F)(F)F)cc1	none
CC(=O)OCC(=O)N1N=C(c2ccc3ccccc3c2)CC1c1ccccc1 (centres undefined)	Lmaj promast 86
CCCCC(=O)Nc1cccc(-c2nc3ncccc3o2)c1	Lmaj promast 100
COCCCNCCCOc1ccc(Cl)cc1C(C)(C)C	Lmaj promast 100 (no result: b-catenin transl)
CCOC(CCn1c(SCc2ccc([N+](=O)[O-])cc2)nc2ccccc2c1=O)OCC	Lmaj promast 51
O=C(Nc1ccccc1)c1sccc1Oc1ccc([N+](=O)[O-])cc1F	Lmaj promast 84.0
CCOC(=O)Cc1csc(NC(=O)CSc2nnc(-c3ccc(NS(=O)(=O)CC)cc3)o2)n1	none (no result: CHOP inh, b-catenin transl)
Cc1ccc(N2C(=O)C3C4C=CC(CNC(=S)N5CCN(c6ccccn6)CC5)(O4)C3C2=O)cc1 (centres undefined)	none
Oc1cccc2ccc(Nc3ccccn3)nc12	Lmaj promast 100, Autophagy mod inconclusive (no result: CHOP inh, b-catenin transl)
CC(=O)Nc1ccc(Oc2ccccc2)cc1	none (no result: MT stabilize HCS, Lmaj promast, Autophagy mod)
Cc1[nH]c2ccc(F)cc2c1CCN(Cc1ccco1)C(=S)NC(C)(C)C	CHOP inh 81
O=C(N/N=C\c1ccc([N+](=O)[O-])o1)c1cncc(Br)c1	none (no result: MT stabilize HCS, Lmaj promast, Autophagy mod)
O=C(CSc1ncnc2c1oc1ccccc12)NCc1ccco1	none
COc1ccc(S(=O)(=O)NN(C)C(=O)c2nn(-c3ccccc3)ccc2=O)cc1	none
COc1ccccc1NC(=O)N1CCc2[nH]c3ccc(Cl)cc3c2C1	Lmaj promast 95.2
O=C(Nc1nc(-c2ccccc2)cs1)c1ccc2c(c1)S(=O)(=O)c1ccccc1C2=O	none
Cn1c(O)c(N=Nc2nc(-c3ccccc3)cs2)c2ccccc21	Lmaj promast 65.8 (no result: b-catenin transl)
CN(C(=S)NC1CCCCC1)C1(c2ccccc2Cl)CCCCC1=O (centres undefined)	Autophagy mod active
C[C@@H]1C=C(C(=O)N2CCOCC2)O[C@H](OCc2ccc(CO)cc2)C1	none
COCCCNC(=O)C1CCC(CNS(=O)(=O)c2ccc(C)cc2)CC1 (centres undefined)	none
COc1ccc(/C=N\NC(=O)c2cc(O)c(O)c(O)c2)cc1CN1CCN(c2ccc(F)cc2)CC1	none
Fc1ccc(NC(=S)NC2CCN(Cc3ccccc3)CC2)cc1	Lmaj promast 89
CCOc1nc(-c2ccncc2)nc2ccccc12	none
CCCNC(=O)COC(=O)c1ccccc1C(=O)N(C)C1CCCCC1	none
CCOc1cc(/C=C/c2cc(C(=O)O)c3ccccc3n2)ccc1OC	none
COc1ccc(-c2nn(-c3ccccc3)cc2/C=C/C(=O)OCC(=O)Nc2cccc(C#N)c2)cc1	none
O=C(CSc1nc(N2CCCCC2)nc(N2CCCCC2)n1)Nc1nccs1	CHOP inh 76.7 (no result: b-catenin transl)
CC(C)CNC(=S)NC1CC2CCCC(C1)N2Cc1ccco1 (centres undefined)	Lmaj promast 62.2
CCC(Sc1nccn1C)C(=O)Nc1ccc(Cl)cn1 (centres undefined)	none
